Common to all, as to type: functional
The subject of assay [1] is Bacillus cereus. Nature of the assay: Bactericidal activity against Bacillus cereus MTCC 430 assessed as log reduction in bacterial count at 0.2 mg/mL up to 48 hrs by time-kill assay. The method, boiled down: (§1)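 Time-kill by pour plate. Overnight 37 °C cultures in Mueller-Hinton broth were dosed at about 0.2 mg/mL and incubated at 37 °C for up to 72 h, with broth replenished every 24 h. Samples were taken over time, serially diluted, and pour-plated on MHA at 37 °C for 18–24 h. Colonies were counted as CFU/ml against untreated culture controls.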

The test system of assay [2] is Shigella dysenteriae. Nature of the assay: Antibacterial activity against Shigella dysenteriae assessed as zone of growth inhibition at 0.2 mg/ml after 18 to 24 hrs by Kirby-Bauer agar diffusion method. The settings on record: read-out: DIZ. (In general: In agar diffusion tests the substance spreads into inoculated agar from a disc or well.)
For assay [3], the system named is Staphylococcus aureus. Nature of the assay: Bactericidal activity against Staphylococcus aureus MTCC 3160 assessed as time required to complete extermination of bacteria at 0.2 mg/mL by time-kill assay. The method, boiled down:
as §1

The subject of assay [4] is Bacillus cereus. Nature of the assay: Antibacterial activity against Bacillus cereus MTCC 430 assessed as zone of growth inhibition at 0.2 mg/ml after 18 to 24 hrs by Kirby-Bauer agar diffusion method. To be noted: read-out: DIZ. The method, boiled down: (§2)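 Kirby-Bauer disc diffusion on Mueller-Hinton agar, following CLSI 2007 guidelines, with ciprofloxacin as reference drug. Read-out is the diameter of the zone of growth inhibition in mm.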

Assay [5] relates to Staphylococcus aureus. Nature of the assay: Antibacterial activity against Staphylococcus aureus MTCC 3160 assessed as zone of growth inhibition at 0.2 mg/ml after 18 to 24 hrs by Kirby-Bauer agar diffusion method. The settings on record: read-out: DIZ. The method, boiled down: as §2
In assay [6] the test system is Vibrio cholerae. Nature of the assay: Antibacterial activity against Vibrio cholerae MTCC 3904 assessed as zone of growth inhibition at 0.2 mg/ml after 18 to 24 hrs by Kirby-Bauer agar diffusion method. The settings on record: read-out: DIZ.
Assay [7] concerns Escherichia coli. Nature of the assay: Antibacterial activity against Escherichia coli MTCC 1610 assessed as zone of growth inhibition at 0.2 mg/ml after 18 to 24 hrs by Kirby-Bauer agar diffusion method. To be noted: read-out: DIZ. The method, boiled down:
as §2

Assay [8] relates to Vibrio cholerae. Nature of the assay: Bactericidal activity against Vibrio cholerae MTCC 3904 assessed as time required to complete extermination of bacteria at 0.2 mg/mL by time-kill assay.
Assay [9] relates to Bacillus cereus. Nature of the assay: Bactericidal activity against Bacillus cereus MTCC 430 assessed as time required to complete extermination of bacteria at 0.2 mg/mL by time-kill assay. The method, boiled down:
as §1

Assay [10] relates to Escherichia coli. Nature of the assay: Bactericidal activity against Escherichia coli MTCC 1610 assessed as time required to complete extermination of bacteria at 0.2 mg/mL by time-kill assay. In short, it runs like this: as §1
For assay [11], the system named is Shigella dysenteriae. Nature of the assay: Bactericidal activity against Shigella dysenteriae assessed as time required to complete extermination of bacteria at 0.2 mg/mL by time-kill assay.
For assay [12], the system named is Bacillus cereus. Nature of the assay: Bactericidal activity against Bacillus cereus MTCC 430 assessed as time required to complete extermination of bacteria by time-kill assay. The method, boiled down:
as §1

Assay [13] deals with Bacillus cereus. Nature of the assay: Antibacterial activity against Bacillus cereus MTCC 430 assessed as zone of growth inhibition after 18 to 24 hrs by Kirby-Bauer agar diffusion method. The method, boiled down: as §2
The test system of assay [14] is Vibrio cholerae. Nature of the assay: Bactericidal activity against Vibrio cholerae MTCC 3904 assessed as time required to complete extermination of bacteria by time-kill assay.
The subject of assay [15] is Shigella dysenteriae. Nature of the assay: Bactericidal activity against Shigella dysenteriae assessed as time required to complete extermination of bacteria by time-kill assay.
Assay [16] relates to Vibrio cholerae. Nature of the assay: Antibacterial activity against Vibrio cholerae MTCC 3904 assessed as zone of growth inhibition after 18 to 24 hrs by Kirby-Bauer agar diffusion method.
The subject of assay [17] is Shigella dysenteriae. Nature of the assay: Antibacterial activity against Shigella dysenteriae assessed as zone of growth inhibition at after 18 to 24 hrs by Kirby-Bauer agar diffusion method.
Assay [18] deals with Staphylococcus aureus. Nature of the assay: Bactericidal activity against Staphylococcus aureus MTCC 3160 assessed as time required to complete extermination of bacteria by time-kill assay. The method, boiled down:
as §1

The source of these data is ChEMBL document CHEMBL1921785, “Exploration of in vitro time point quantitative evaluation of newly synthesized benzimidazole and benzothiazole derivatives as potential antibacterial agents” (2011).

As for `CC(C)c1ccc(-c2nc3ccccc3s2)cc1`, the “log reduction in bacterial count” value in the assay with Bacillus cereus [1] came to 3. Moreover, the zone of inhibition at 200 µg/mL is 15 mm with Shigella dysenteriae [2], 20 mm in the assay with Bacillus cereus [4] and 13 mm in the assay with Staphylococcus aureus [5]. Besides, the Time with Staphylococcus aureus [3] is less than 48 h.
Turning to `c1coc(Cn2c(-c3ccco3)nc3ccccc32)c1`, the zone of inhibition at 200 µg/mL with Shigella dysenteriae [2] came out at 12 mm; with Vibrio cholerae [6], 13 mm; in the assay on Staphylococcus aureus [5], 10 mm. Moreover, the Time in the assay with Staphylococcus aureus [3] was less than 48 h.
In the case of `CCOc1cc(Cn2c(-c3ccc(O)c(OCC)c3)nc3ccccc32)ccc1O`, the results for the zone of inhibition at 200 µg/mL in the assay on Escherichia coli [7] and in the assay with Staphylococcus aureus [5] were 14 mm and 23 mm, respectively. For the same compound, the Time with Staphylococcus aureus [3] was less than 24 h.
Take `Oc1ccc(Cn2c(-c3ccc(O)cc3)nc3ccccc32)cc1`: the zone of inhibition at 200 µg/mL in the assay with Shigella dysenteriae [2] worked out at 11 mm.
As for `COc1cc(-c2nc3ccccc3s2)cc(OC)c1OC`, the zone of inhibition at 200 µg/mL in the assay on Shigella dysenteriae [2] was found to be 23 mm.
In the case of `CCOc1ccc(-c2nc3ccccc3s2)cc1`, the “log reduction in bacterial count” value in the assay on Bacillus cereus [1] stood at 3. In addition, the zone of inhibition at 200 µg/mL with Shigella dysenteriae [2] worked out at 16 mm; with Escherichia coli [7] it was 12 mm; with Vibrio cholerae [6] it was 15 mm; in the assay with Bacillus cereus [4], 22 mm; in the assay with Staphylococcus aureus [5] it was 16 mm. The Time with Staphylococcus aureus [3] is less than 48 h.
In the case of `c1ccc(Cn2c(-c3ccccc3)nc3ccccc32)cc1`, in the assay on Bacillus cereus [1], the “log reduction in bacterial count” value is listed as 3. Besides, the zone of inhibition at 200 µg/mL in the assay on Shigella dysenteriae [2] is 23 mm; with Escherichia coli [7] it was 19 mm; in the assay with Vibrio cholerae [6], 33 mm; in the assay on Bacillus cereus [4] it was 22 mm; with Staphylococcus aureus [5], 10 mm. In the assay on Vibrio cholerae [8], the Time is less than 24 h.
In the case of `Cc1ccc(Cn2c(-c3ccc(C)cc3)nc3ccccc32)cc1`, the values for the zone of inhibition at 200 µg/mL with Shigella dysenteriae [2], in the assay on Vibrio cholerae [6] and in the assay on Staphylococcus aureus [5] were 13 mm, 18 mm and 12 mm, respectively.
On the same counts, the results for `CN(C)c1ccc(Cn2c(-c3ccc(N(C)C)cc3)nc3ccccc32)cc1` are 16 mm, 17 mm and 11 mm.
In the case of `CC(C)(C)c1ccc(Cn2c(-c3ccc(C(C)(C)C)cc3)nc3ccccc32)cc1`, the zone of inhibition at 200 µg/mL was determined as 13 mm in the assay with Shigella dysenteriae [2], 17 mm with Escherichia coli [7], 21 mm in the assay with Vibrio cholerae [6] and 12 mm with Bacillus cereus [4].
For `Oc1ccc(Br)cc1Cn1c(-c2cc(Br)ccc2O)nc2ccccc21`, the values for the zone of inhibition at 200 µg/mL in the assay with Escherichia coli [7] and in the assay with Bacillus cereus [4] were 17 mm and 33 mm, respectively. In addition, the Time in the assay with Bacillus cereus [9] is less than 24 h.
As for `Fc1ccc(Cn2c(-c3ccc(F)cc3)nc3ccccc32)cc1`, the zone of inhibition at 200 µg/mL is 18 mm in the assay on Bacillus cereus [4] and 10 mm with Staphylococcus aureus [5].
Take `FC(F)(F)Oc1ccc(Cn2c(-c3ccc(OC(F)(F)F)cc3)nc3ccccc32)cc1`: the zone of inhibition at 200 µg/mL with Shigella dysenteriae [2] was found to be 11 mm; with Vibrio cholerae [6], 23 mm; in the assay with Staphylococcus aureus [5] it was 10 mm. Moreover, the Time is less than 48 h in the assay on Staphylococcus aureus [3] and less than 24 h in the assay with Vibrio cholerae [8].
Turning to `Clc1ccc(Cn2c(-c3ccc(Cl)c(Cl)c3)nc3ccccc32)cc1Cl`, the zone of inhibition at 200 µg/mL in the assay with Shigella dysenteriae [2] is 11 mm.
Regarding `C(=C/c1nc2ccccc2n1C/C=C/c1ccccc1)/c1ccccc1`, the zone of inhibition at 200 µg/mL was 11 mm in the assay with Vibrio cholerae [6] and 14 mm in the assay with Bacillus cereus [4].
In the case of `CCCCCCCn1c(CCCCCC)nc2ccccc21`, the zone of inhibition at 200 µg/mL is 21 mm in the assay with Shigella dysenteriae [2], 16 mm in the assay on Vibrio cholerae [6], 15 mm in the assay with Bacillus cereus [4] and 12 mm in the assay with Staphylococcus aureus [5].
With `O=[N+]([O-])c1cccc(Cn2c(-c3cccc([N+](=O)[O-])c3)nc3ccccc32)c1`, the zone of inhibition at 200 µg/mL stood at 13 mm in the assay on Vibrio cholerae [6] and 10 mm with Staphylococcus aureus [5].
In the case of `FC(F)(F)c1ccc(Cn2c(-c3ccc(C(F)(F)F)cc3)nc3ccccc32)cc1`, the zone of inhibition at 200 µg/mL in the assay with Shigella dysenteriae [2] was found to be 19 mm; in the assay with Escherichia coli [7] it was 22 mm; in the assay with Vibrio cholerae [6], 13 mm; with Staphylococcus aureus [5], 22 mm. Also, the Time with Escherichia coli [10] was less than 48 h.
`Brc1ccc(Cn2c(-c3ccc(Br)cc3)nc3ccccc32)cc1`: the zone of inhibition at 200 µg/mL is 13 mm in the assay with Shigella dysenteriae [2], 16 mm in the assay with Vibrio cholerae [6] and 15 mm with Bacillus cereus [4].
Turning to `CCc1ccccc1-c1nc2ccccc2s1`, the “log reduction in bacterial count” value in the assay with Bacillus cereus [1] was 3. In addition, the zone of inhibition at 200 µg/mL with Shigella dysenteriae [2] came to 35 mm; in the assay on Escherichia coli [7] it was 11 mm; in the assay on Vibrio cholerae [6], 16 mm; in the assay on Bacillus cereus [4] it was 21 mm; with Staphylococcus aureus [5], 13 mm. Moreover, the Time with Shigella dysenteriae [11] was found to be 72 h.
In the case of `CCOc1ccc(-c2nc3ccccc3s2)cc1OC`, the zone of inhibition at 200 µg/mL in the assay with Shigella dysenteriae [2] turned out to be 15 mm; with Vibrio cholerae [6], 16 mm; with Staphylococcus aureus [5], 12 mm.
As for `COc1ccc(Br)cc1-c1nc2ccccc2s1`, the zone of inhibition at 200 µg/mL was 17 mm in the assay on Vibrio cholerae [6], 21 mm in the assay on Bacillus cereus [4] and 12 mm with Staphylococcus aureus [5].
Turning to `O=[N+]([O-])c1ccc(-c2nc3ccccc3s2)cc1`, the zone of inhibition at 200 µg/mL in the assay on Shigella dysenteriae [2] is 13 mm; in the assay with Bacillus cereus [4], 14 mm.
Turning to `Oc1ccc(-c2nc3ccccc3s2)cc1`, the zone of inhibition at 200 µg/mL amounted to 18 mm in the assay on Vibrio cholerae [6] and 19 mm in the assay on Bacillus cereus [4]. Moreover, in the assay with Bacillus cereus [9], the Time is less than 24 h.
As for `O=C(O)c1cn(C2CC2)c2cc(N3CCNCC3)c(F)cc2c1=O` [CIPROFLOXACIN], the Time is 48 h in the assay on Bacillus cereus [12], 48 h with Vibrio cholerae [14], less than 72 h in the assay on Shigella dysenteriae [15] and 48 h in the assay on Staphylococcus aureus [18]. Also, the “diameter of the inhibition zone (DIZ)” value was 14 mm in the assay with Bacillus cereus [13], 24 mm with Vibrio cholerae [16] and 14 mm in the assay on Shigella dysenteriae [17].
